Experimental data pooled from the literature.
Protocols differ between the studies behind these lines.
Effect on: cell growth or viability

O=C(CSc1nc2ccccc2s1)N/N=C/c1ccc(OCC(=O)Nc2cccc(Cl)c2)cc1 — IC50 (LN-229; MTS; 72 h): 19.6 µM
CCc1oc2cc(S(=O)(=O)Nc3ccc(S(=O)(=O)Nc4nccs4)cc3)ccc2c1C(=O)c1cc(Br)c(O)c(Br)c1 — IC50 (T47D; MTT; 96 h): 62.2 µM
O=C(NO)c1ccc(Cn2cnc3c(Nc4ccc(F)c(Cl)c4)ncnc32)cc1 — IC50 (Jurkat; MTT; 72 h): 1.2 µM
Cc1ncsc1-c1ccc([C@H](C)NC(=O)[C@@H]2C[C@@H](O)CN2C(=O)[C@@H](NC(=O)CCCCCCCS(=O)(=O)NC(=O)c2nc(N3CCc4cccc(C(=O)Nc5nc6ccccc6s5)c4C3)ccc2-c2cnn(CC34CC5CC(CC(C5)C3)C4)c2C)C(C)(C)C)cc1 — IC50 (MOLT-4; MTS; 48 h): 0.0037 µM
Nc1ccccc1NC(=O)c1ccc(Cn2cnc3c(Nc4ccc(Cl)cc4)ncnc32)cc1 — IC50 (MOLT-4; MTT; 72 h): 0.49 µM
FC(F)(F)c1cc(OCc2cc(-c3ccc(Cl)cc3Cl)no2)c2ccccc2n1 — IC50 (LN-229; MTS; 72 h): > 100 µM
Nc1ccccc1NC(=O)c1ccc(Cn2cnc3c(Nc4ccc(Br)cc4F)ncnc32)cc1 — IC50 (MOLT-4; MTT; 72 h): 0.45 µM
COc1cc2[nH]cc(C(=O)C(C#N)=Cc3cn(C)c4ccccc34)c2cc1OC — IC50 (MIA PaCa-2; MTT; 48 h): 15.6 µM
NS(=O)(=O)c1ccc(-n2nc(C(=O)NN=Cc3ccccc3O)cc2-c2ccccc2)cc1 — IC50 (PaCa-2; fluorescence; 48 h): 10.9 µM
Cc1c(-c2ccc(N3CCc4cccc(C(=O)Nc5nc6ccccc6s5)c4C3)nc2C(=O)O)cnn1CC12CC3CC(C1)CC(C(=O)NCCCCNc1cccc4c1C(=O)N(C1CCC(=O)NC1=O)C4=O)(C3)C2 (centres unmarked) — IC50 (MOLT-4; MTS; 48 h): 0.0302 µM
Nc1nnc(-c2ccccc2O)cc1N1CC2CCC(C1)N2c1ccnc(F)c1 — IC50 (LNCaP; ATP luminescence; 7 days): > 1 µM
CCn1cc(C=C(C#N)C(=O)c2c[nH]c3cc(OC)ccc23)c2ccccc21 — IC50 (MIA PaCa-2; MTT; 48 h): > 40 µM
O=C(NO)c1ccc(Cn2cnc3c(Nc4cccc([N+](=O)[O-])c4)ncnc32)cc1 — IC50 (MOLT-4; MTT; 72 h): 0.92 µM
Clc1ccc(-c2cc(CNc3cccc4cccnc34)on2)c(Cl)c1 — IC50 (LN-229; MTS; 72 h): 54.4 µM
Cc1ncsc1-c1ccc(CNC(=O)[C@@H]2C[C@@H](O)CN2C(=O)[C@@H](NC(=O)C2(F)CC2)C(C)(C)C)c(OCCOc2ccc(CN3CCN(c4cc(-c5ccccc5O)nnc4N)CC3)cc2)c1 — IC50 (LNCaP; ATP luminescence; 7 days): 0.0161 µM
O=C(CSc1nc2ccccc2s1)N/N=C/c1ccc(OCC(=O)Nc2ccc([N+](=O)[O-])cc2)cc1 — IC50 (LN-229; MTS; 72 h): 4.39 µM
COc1ccc2c(C(=O)C(C#N)=Cc3cn(Cc4ccc(Cl)cc4)c4ccccc34)c[nH]c2c1 — IC50 (MIA PaCa-2; MTT; 48 h): 7.9 µM
Cc1c(-c2ccc(N3CCc4cccc(C(=O)Nc5nc6ccccc6s5)c4C3)nc2C(=O)NCCCCNc2cccc3c2C(=O)N(C2CCC(=O)NC2=O)C3=O)cnn1CC12CC3CC(CC(C3)C1)C2 (centres unmarked) — IC50 (MOLT-4; MTS; 48 h): 0.126 µM
O=c1cc(OCc2cc(-c3ccc(C(F)(F)F)cc3)no2)c2ccccc2o1 — IC50 (LN-229; MTS; 72 h): > 100 µM
Cc1c(-c2ccc(N3CCc4cccc(C(=O)Nc5nc6ccccc6s5)c4C3)nc2C(=O)O)cnn1CC12CC3CC(C1)CC(C(=O)NCCCCCCCCCCNc1cccc4c1C(=O)N(C1CCC(=O)NC1=O)C4=O)(C3)C2 (centres unmarked) — IC50 (MOLT-4; MTS; 48 h): 0.021 µM
FC(F)(F)c1ccc(-c2cc(COc3cc(C(F)(F)F)nc4ccccc34)on2)cc1 — IC50 (LN-229; MTS; 72 h): > 100 µM
O=C(NO)c1ccc(Cn2cnc3c(Nc4ccc(Cl)cc4)ncnc32)cc1 — IC50 (Jurkat; MTT; 72 h): 0.91 µM
COc1cc(C2C3=C(COC3=O)N(CCO)c3cc4c(cc32)CCC4)cc(OC)c1OC (centres unmarked) — IC50 (BT-549; ATP luminescence; 48 h): 0.037 µM
COc1cc([C@@H]2c3cc4c(cc3[C@@H](O[C@@H]3O[C@@H]5CO[C@@H](C)O[C@H]5[C@H](O)[C@H]3O)[C@H]3COC(=O)[C@H]23)OCO4)cc(OC)c1O — IC50 (DU-145; MTT): 0.5 µM
CCn1cc(/C=C(\C#N)C(=O)c2c[nH]c3ccccc23)c2ccccc21 — IC50 (MIA PaCa-2; MTT; 48 h): > 40 µM
COc1cc([C@@H]2c3cc4c(cc3[C@@H](O[C@@H]3O[C@@H]5CO[C@@H](C)O[C@H]5[C@H](O)[C@H]3O)[C@H]3COC(=O)[C@H]23)OCO4)cc(OC)c1O — IC50 (LN-229; MTS; 72 h): 0.02 µM
CNc1cccc(Nc2nc(-c3ccncc3)nc3c2CNCC3)c1 — IC50 (DU-145; MTT): 45.2 µM
CN1CCC(NC2CCc3[nH]c4c(C(N)=O)ccc(-c5ccccc5Cl)c4c3C2)CC1 (centres unmarked) — IC50 (Jurkat; 96 h): 0.0193 µM
O=C(CSc1nc2ccccc2s1)N/N=C/c1ccc(OCC(=O)Nc2cccc(Br)c2)cc1 — IC50 (LN-229; MTS; 72 h): 65.5 µM
N#Cc1ccc(-c2cc(CNc3cccc4cccnc34)on2)cc1 — IC50 (LN-229; MTS; 72 h): 27.2 µM
Cc1ncsc1-c1ccc([C@H](CC(=O)NCCCCCCCCNC(=O)c2nc(N3CCc4cccc(C(=O)Nc5nc6ccccc6s5)c4C3)ccc2-c2cnn(CC34CC5CC(CC(C5)C3)C4)c2C)NC(=O)[C@@H]2C[C@@H](O)CN2C(=O)[C@@H](NC(=O)C2(C#N)CC2)C(C)(C)C)cc1 — IC50 (MOLT-4; MTS; 48 h): 0.313 µM
COc1ccc(C=C(C#N)C(=O)c2c[nH]c3ccccc23)cc1 — IC50 (MIA PaCa-2; MTT; 48 h): 15.4 µM
O=C(CSc1nc2ccccc2s1)N/N=C/c1ccc(OCC(=O)Nc2cccc([N+](=O)[O-])c2)cc1 — IC50 (LN-229; MTS; 72 h): 24.2 µM
NS(=O)(=O)c1ccc(-n2nc(-c3nnc(S)o3)cc2-c2ccccc2)cc1 — IC50 (PaCa-2; fluorescence; 48 h): 34.2 µM
CN1C(=O)C(=O)c2cc3c(c4c2c1cc1ccccc14)OCO3 — IC50 (T47D; MTT; 75 h): 61 µM
NS(=O)(=O)c1ccc(-n2nc(-c3nnc(CCl)o3)cc2-c2ccccc2)cc1 — IC50 (PaCa-2; fluorescence; 48 h): 26.3 µM
CN(C)C(=O)c1cc2cnc(Nc3ccc(-c4ccc5c(=O)cc(N6CCOCC6)oc5c4)cc3)nc2n1C1CCCC1 — IC50 (NGP; ATP luminescence; 72 h): 0.21 µM
COc1cc2[nH]cc(C(=O)C(C#N)=Cc3cn(Cc4ccc(Cl)cc4)c4ccccc34)c2cc1OC — IC50 (MIA PaCa-2; MTT; 48 h): > 40 µM
CCNC(=O)c1nc(N2CCc3cccc(C(=O)Nc4nc5ccccc5s4)c3C2)ccc1-c1cnn(CC23CC4CC(CC(C4)C2)C3)c1C — IC50 (MOLT-4; MTS; 48 h): 0.481 µM
N#Cc1ccc(-c2cc(COc3cc(=O)oc4ccccc34)on2)cc1 — IC50 (LN-229; MTS; 72 h): > 100 µM
Cc1c(-c2ccc(N3CCc4cccc(C(=O)Nc5nc6ccccc6s5)c4C3)nc2C(=O)NCCOCCOCCOCCO)cnn1CC12CC3CC(CC(C3)C1)C2 — IC50 (MOLT-4; MTS; 48 h): 0.0169 µM
Cn1nnc2c(C(N)=O)ncn2c1=O — IC50 (LN-229; MTT): 6000 µM
N#CC(=Cc1cn(Cc2ccc(Cl)cc2)c2ccccc12)C(=O)c1c[nH]c2ccccc12 — IC50 (MIA PaCa-2; MTT; 48 h): 4.9 µM
NS(=O)(=O)c1ccc(-n2nc(C(=O)NN=Cc3cccnc3)cc2-c2ccccc2)cc1 — IC50 (PaCa-2; fluorescence; 48 h): 27.8 µM
c1ccc(-c2cc(CNc3cccc4cccnc34)on2)cc1 — IC50 (LN-229; MTS; 72 h): 33.7 µM
Cc1ncsc1-c1ccc([C@H](CC(=O)NCCCCNC(=O)c2nc(N3CCc4cccc(C(=O)Nc5nc6ccccc6s5)c4C3)ccc2-c2cnn(CC34CC5CC(CC(C5)C3)C4)c2C)NC(=O)[C@@H]2C[C@@H](O)CN2C(=O)[C@@H](NC(=O)C2(C#N)CC2)C(C)(C)C)cc1 — IC50 (MOLT-4; MTS; 48 h): 0.0313 µM
NS(=O)(=O)c1ccc(-n2nc(C(=O)NN=Cc3ccc(O)cc3)cc2-c2ccccc2)cc1 — IC50 (PaCa-2; fluorescence; 48 h): 8.53 µM
